From PMC2633595 (Analytical biochemistry, 2008)
“Also recorded” adds a separate entry of the source. Like-named read-outs stand apart in the source and are kept apart here.

How the values were obtained:
[1] = molecular target: GST-RhoA (Homo sapiens, UniProt P61586); format: binding; conditions: for maximal binding Bmax: 1 mM MgCl2; for Bmax / Kd: 1 mM MgCl2 buffer
Procedure, shortened: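 GST-RhoA purified from E. coli. Loaded at 1 µM overnight at 4°C onto glutathione beads in HPS buffer with 1 mM DTT and 1 mM MgCl2, then washed twice. 10^4 beads incubated 2 h at 4°C with 0–2 µM BODIPY FL GTP or GTP-γ-NH in 1 mM MgCl2. Diluted ≥10-fold and read by flow cytometry. Signal calibrated to BODIPY/bead with fluorescein beads. Bmax and Kd from hyperbolic fit.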

[2] = molecular target: T1, GST-Rab7 (Canis lupus familiaris, UniProt P18067); format: binding, canine; conditions: for maximal binding Bmax: GST-Rab7, 1 mM MgCl2
Procedure, shortened: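 Canine GST-Rab7 from E. coli, glutathione-purified, loaded at 1 µM onto glutathione beads (4°C, overnight, HPS buffer, 1 mM DTT). 10^4 beads incubated 2 h at 4°C with 0–2 µM BODIPY FL GTP, GDP or GTP-γ-NH in 1 mM EDTA or 1 mM MgCl2. Diluted ≥10-fold and read by flow cytometry. Fluorescein calibration beads gave BODIPY/bead. Bmax and Kd from hyperbolic fit.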

[3] = molecular target: T1, GST-Rab7; format: binding, canine; conditions: competition with 100 nM BODIPY FL GTP, 1 mM EDTA buffer
Procedure, shortened: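 Canine Rab7 GST fusion expressed in BL21(DE3) E. coli and glutathione-affinity purified. 1 µM protein loaded overnight at 4°C onto glutathione Superdex beads in HPS buffer (HEPES pH 7.5, KCl, NaCl, dodecyl maltoside) with 1 mM DTT, then washed. 10^4 beads incubated 2 h at 4°C with 100 nM BODIPY FL GTP plus unlabeled GDP or GTP-γ-S. Read by flow cytometry; fitted EC50 converted to Ki.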

[4] = molecular target: T1, GST-Rab7; test: Kinetic assays; format: binding, canine; conditions: for koff: GST-Rab7, 1 mM EDTA buffer
[5] = molecular target: Rab7; conditions: nucleotide free system ref 11; cited from earlier work
[6] = GST-Rab7, 1 mM EDTA buffer, 2 h at 4°C

GST-RhoA, sequence (P61586 whole entry): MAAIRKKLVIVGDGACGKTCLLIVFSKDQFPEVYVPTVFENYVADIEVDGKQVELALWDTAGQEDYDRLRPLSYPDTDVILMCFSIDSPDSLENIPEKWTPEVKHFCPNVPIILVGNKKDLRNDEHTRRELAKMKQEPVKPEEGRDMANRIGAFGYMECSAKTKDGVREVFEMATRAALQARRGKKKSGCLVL
T1 sequence (P18067 whole entry): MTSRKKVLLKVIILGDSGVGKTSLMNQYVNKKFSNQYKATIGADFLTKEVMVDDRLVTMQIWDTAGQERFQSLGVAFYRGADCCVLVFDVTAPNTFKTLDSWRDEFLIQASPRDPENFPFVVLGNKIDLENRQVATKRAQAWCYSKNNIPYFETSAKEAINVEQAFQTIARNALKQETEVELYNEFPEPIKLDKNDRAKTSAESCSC

Compound	maximal binding Bmax [1]	Bmax [1]	Kd [1] [nM]	maximal binding Bmax [2]	Bmax ([2]; GST-Rab7, 1 mM MgCl2 buffer)	Kd ([2]; GST-Rab7, 1 mM MgCl2 buffer) [nM]	koff [4]	higher affinity of Rab7 for GDP relative to GTP ([2]; GST-Rab7) [fold]	Bmax ([2]; GST-Rab7, 1 mM EDTA buffer)	Kd [2, 6] [nM]	Ki [3] [nM]	other results
BODIPY FL GTP-γ-NH amide	710 × 10^3 fluorophores/bead	710 ± 15 10^3 BODIPY/bead	95 ± 10	60 × 10^3 fluorophores/bead	60 ± 5 10^3 BODIPY/bead	70 ± 20	–	–	–	–	–	binding to GST-Rab7 (in words) ([2]; GST-Rab7): unique inability; also recorded: marked inability to bind; lower binding affinity relative to BODIPY FL GTP ([2]; GST-Rab7, with Mg^2+): 90%
Nc1nc2c(ncn2[C@@H]2O[C@H](COP(=O)(O)OP(=O)(O)OP(O)(O)=S)[C@@H](O)[C@H]2O)c(=O)[nH]1 [GTP-γ-S]	–	–	–	–	–	–	–	–	–	–	40 ± 10	–
BODIPY FL GDP 2′-(or-3′)-O-(N-(2-aminoethyl)urethane)	–	–	–	–	–	–	2.3 ± 1.5 × 10^−3 sec^−1	3	2000 ± 400 10^3 BODIPY/bead	54 ± 15	–	–
methylanthraniloyl (mant) GTP	–	–	–	–	–	–	–	–	–	–	–	Kd [5]: 6 nM

Continued, in another order:

maximal binding Bmax [1]	Bmax [1]	Kd [1] [nM]	maximal binding Bmax [2]	Bmax ([2]; GST-Rab7, 1 mM MgCl2 buffer)	Kd ([2]; GST-Rab7, 1 mM MgCl2 buffer) [nM]	koff [4]	higher affinity of Rab7 for GDP relative to GTP ([2]; GST-Rab7) [fold]	Bmax ([2]; GST-Rab7, 1 mM EDTA buffer)	Kd [2, 6] [nM]	Compound	Ki [3] [nM]	other results
700 × 10^3 fluorophores/bead	700 ± 20 10^3 BODIPY/bead	80 ± 10	650 × 10^3 fluorophores/bead	650 ± 10 10^3 BODIPY/bead	20 ± 5	7.0 ±3.0 × 10^−3 sec^−1	–	1600 ± 400 10^3 BODIPY/bead	150 ± 62	BODIPY FL GTP 2’-(or-3’)-O-(N-(2-aminoethyl)urethane	–	faster dissociation of GTP compared to GDP ([4]; GST-Rab7): 3 fold; t1/2 (observed on-rate half-time) ([4]; GST-Rab7, 1 mM EDTA, 50-500 nM BODIPY FL GTP): 11.1 ± 0.6 min; dissociation rate faster in the absence of Mg^2+ relative to Mg^2+ present ([4]; GST-Rab7, competed by excess unlabeled nucleotide): 7 times; koff Mg^2+ ([4]; GST-Rab7, with Mg^2+): 0.0013 s⁻¹; decrease in affinity in the absence of Mg^2+ ([2]; GST-Rab7): 8 fold; maximal binding ([2]; GST-Rab7, 1 mM EDTA): 1600 × 10^3 fluorophores/bead
–	–	–	–	–	–	–	3	–	–	Nc1nc2c(ncn2[C@@H]2O[C@H](COP(=O)(O)OP(=O)(O)O)[C@@H](O)[C@H]2O)c(=O)[nH]1 [GDP]	13 ± 5	slower dissociation rate of GDP ([4]; GST-Rab7, relative to GTP): 3 fold
